# Test results reported in ChEMBL document CHEMBL4152376, “Optimization of 8-Hydroxyquinolines as Inhibitors of Catechol O-Methyltransferase” (J Med Chem, 2018).
# Legend:
# [1] = Efflux ratio of permeability in MDCK cells; format: ADME, cell-based, Canis lupus familiaris; settings: dog
# Procedure, shortened: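 Efflux ratio taken as […] transport across P-glycoprotein-expressing MDCK cells.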
# Rattus norvegicus [2] = assay: Volume of distribution at steady state in rat at 1 mg/kg, iv or 3/10 mg/kg, po; format: ADME, organism-based; settings: in vivo
# Procedure, shortened: (§1)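 Rat pharmacokinetics after a 1 mpk iv dose (n=3) and a 3 or 10 mpk oral dose (n=3).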
# [3] = Protein binding in CSF of Sprague-Dawley rat at 2 uM by equilibrium dialysis; format: ADME, tissue-based, Cerebrospinal fluid; settings: read-out: PB (converted)
# Procedure, shortened: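 Binding in pooled rat CSF measured by equilibrium dialysis at 2 µM test concentration.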
# [4] = Unbound drug level in brain of Sprague-Dawley rat at 10 mg/kg, po after 4 hrs by ES-UPLC analysis; format: ADME, organism-based; settings: in vivo
# Procedure, shortened: (§2)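 Sprague Dawley rats given 10 mg/kg po; CSF, plasma and brain collected at 4 h. Drug measured in CSF; free plasma and brain levels computed from total levels using plasma protein and brain tissue binding fractions. Free CSF derived from CSF binding by equilibrium dialysis with pooled rat CSF. Ratios taken from these values.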
# [5] = target: T1, Catechol O-methyltransferase (Homo sapiens, UniProt P21964); assay: Inhibition of c-terminal hexa-His tagged human MB-COMT expressed in HEK293 cell membrane homogenate using norepinephrine as substrate after 1 hr in presence of SAM by MTase glo methyltransferase assay
# T1 sequence (P21964 whole entry): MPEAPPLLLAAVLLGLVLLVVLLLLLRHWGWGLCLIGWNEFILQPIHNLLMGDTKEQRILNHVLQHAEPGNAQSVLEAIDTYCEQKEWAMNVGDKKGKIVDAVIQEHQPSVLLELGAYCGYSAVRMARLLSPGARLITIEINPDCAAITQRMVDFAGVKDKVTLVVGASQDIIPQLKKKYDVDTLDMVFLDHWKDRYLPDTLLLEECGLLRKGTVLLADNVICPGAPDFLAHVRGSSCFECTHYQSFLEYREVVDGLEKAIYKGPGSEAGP
# Procedure, shortened: (§3)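 Membrane homogenate of HEK293 cells expressing C-terminal His6 MB-COMT (human about 7 ng, rat about 4 ng per well, protein by Bradford […]). 20 µM SAM and 7 µM norepinephrine in 50 mM Tris, 5–10 mM MgCl2, 2.5 mM DTT, pH 6.9, final DMSO 1.5%. 1 h at 37 °C, then MTase-Glo luminescence. […] 4-parameter IC50 fit; triplicate points, three experiments.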
# [6] = Fraction unbound in rat plasma by equilibrium dialysis; format: ADME, cell-free
# Procedure, shortened: (§4)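 Percent free drug in mouse or rat plasma, measured by equilibrium dialysis.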
# [7] = Ratio of drug level in CSF of Sprague-Dawley rat to unbound plasma concentration in Sprague-Dawley rat at 10 mg/kg, po after 4 hrs by ES-UPLC analysis; format: ADME, organism-based; settings: in vivo; procedure, shortened: as §2
# Rattus norvegicus [8] = assay: Oral bioavailability in rat at 3/10 mg/kg; format: ADME, organism-based; settings: in vivo; procedure, shortened: as §1
# [9] = Drug uptake in brain of C57BL/6J mouse at 10 mg/kg, ip measured at 1 hr post dose; format: ADME, organism-based; settings: C57BL/6J, brain, read-out: Drug uptake
# Procedure, shortened: (§5)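 Male C57BL/6J mice (8 weeks), single ip injection of 10 mg/kg suspended in 0.1% Tween80/0.1% antifoam/1% methylcellulose at 10 mL/kg. Two mice per timepoint; at 1 h, plasma separated at 4 °C and brain homogenized in 4 volumes PBS pH 7.4. Total brain and plasma levels measured.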
# Rattus norvegicus [10] = assay: In vivo inhibition of COMT in Sprague-Dawley rat assessed as DOPAC levels in CSF at 10 mg/kg, po measured at 4 hrs post dose by LC-MS analysis relative to control; format: functional
# Procedure, shortened: (§6)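 Male Sprague Dawley rats (176–200 g on arrival) dosed orally at 10 mg/kg in Tween80/antifoam/methylcellulose suspension, 10 mL/kg, vehicle group as control (n=5–10). At 4 h under isoflurane, CSF drawn from cisterna magna. HVA and DOPAC quantified by LC-MS against standards in 0.01 M perchloric acid/aCSF with d5 internal standards. Reported as % of vehicle.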
# [11] = Drug level in CSF of Sprague-Dawley rat at 10 mg/kg, po after 4 hrs by ES-UPLC analysis; format: ADME, organism-based, Cerebrospinal fluid; settings: read-out: Drug uptake; procedure, shortened: as §2
# [12] = target: T2, Broad substrate specificity ATP-binding cassette transporter ABCG2 (Homo sapiens, UniProt Q9UNQ0); assay: Inhibition of BCRP (unknown origin); format: ADME
# T2 sequence (Q9UNQ0 whole entry): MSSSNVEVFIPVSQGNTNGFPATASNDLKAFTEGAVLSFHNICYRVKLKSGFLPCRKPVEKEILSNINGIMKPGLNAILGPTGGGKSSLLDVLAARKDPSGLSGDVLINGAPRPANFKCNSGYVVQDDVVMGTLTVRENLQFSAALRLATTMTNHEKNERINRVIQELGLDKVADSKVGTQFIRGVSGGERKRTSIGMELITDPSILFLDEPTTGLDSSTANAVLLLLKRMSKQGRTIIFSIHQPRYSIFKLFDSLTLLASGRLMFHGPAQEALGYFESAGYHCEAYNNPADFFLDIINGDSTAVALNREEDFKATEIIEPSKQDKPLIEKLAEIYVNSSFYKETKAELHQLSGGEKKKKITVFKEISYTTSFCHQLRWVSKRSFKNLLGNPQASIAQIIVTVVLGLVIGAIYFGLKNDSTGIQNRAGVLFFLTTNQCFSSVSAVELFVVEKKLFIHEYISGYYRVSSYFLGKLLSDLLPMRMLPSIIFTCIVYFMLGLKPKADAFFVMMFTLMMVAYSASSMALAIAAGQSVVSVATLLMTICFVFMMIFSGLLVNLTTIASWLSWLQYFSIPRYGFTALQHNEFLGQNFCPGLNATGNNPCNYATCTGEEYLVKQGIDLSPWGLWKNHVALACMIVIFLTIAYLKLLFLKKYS
# Rattus norvegicus [13] = assay: In vivo inhibition of COMT in Sprague-Dawley rat assessed as HVA levels in CSF at 10 mg/kg, po measured at 4 hrs post dose by LC-MS analysis relative to control; format: functional; design: scale not given: the % may be the effect or the level left; procedure, shortened: as §6
# [14] = Plasma concentration C57BL/6J mouse at 10 mg/kg, ip measured at 1 hr post dose; format: ADME, organism-based; procedure, shortened: as §5
# [15] = Ratio of drug level in CSF of Sprague-Dawley rat to unbound brain concentration in Sprague-Dawley rat at 10 mg/kg, po after 4 hrs by ES-UPLC analysis; format: ADME, organism-based; settings: in vivo; procedure, shortened: as §2
# [16] = Unbound plasma concentration in Sprague-Dawley rat 10 mg/kg, po after 4 hrs by ES-UPLC analysis; format: ADME, organism-based; settings: in vivo; procedure, shortened: as §2
# [17] = target: T3, Catechol O-methyltransferase (Rattus norvegicus, UniProt P22734); assay: Inhibition of c-terminal hexa-His tagged rat MB-COMT expressed in HEK293 cell membrane homogenate using norepinephrine as substrate after 1 hr in presence of SAM by MTase glo methyltransferase assay; procedure, shortened: as §3
# T3 sequence (P22734 whole entry): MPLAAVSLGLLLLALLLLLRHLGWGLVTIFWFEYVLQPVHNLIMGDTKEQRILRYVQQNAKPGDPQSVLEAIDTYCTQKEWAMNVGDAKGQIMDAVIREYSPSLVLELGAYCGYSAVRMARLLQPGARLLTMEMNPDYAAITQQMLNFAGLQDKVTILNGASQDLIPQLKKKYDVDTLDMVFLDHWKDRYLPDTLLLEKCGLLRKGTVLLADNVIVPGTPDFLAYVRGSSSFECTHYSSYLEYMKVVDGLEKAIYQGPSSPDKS
# [18] = target: T1, Catechol O-methyltransferase; assay: Inhibition of c-terminal hexa-His tagged human S-COMT expressed in HEK293-6E cell membrane homogenate using 7,8-dihydroxy-4-methylcoumarin as substrate after 1 hr in presence of SAM by MTase glo methyltransferase assay
# Procedure, shortened: (§7)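 His6-tagged S-COMT (human or rat), expressed in 293-6E cells and purified by Ni-NTA and size exclusion, 1 ng per well. 20 µM SAM and 10 µM 7,8-dihydroxy-4-methylcoumarin in pH 6.9 Tris/MgCl2/DTT buffer, 1.5% DMSO. 1 h at 37 °C, then MTase-Glo luminescence read against a SAH standard curve. […] 4-parameter IC50; triplicate wells, three runs.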
# [19] = Substrate activity at P-glycoprotein (unknown origin); format: ADME; settings: human
# [20] = Ratio of unbound drug level in CSF of Sprague-Dawley rat to unbound plasma concentration in Sprague-Dawley rat at 10 mg/kg, po after 4 hrs by ES-UPLC analysis; format: ADME, organism-based; settings: CSF and plasma; procedure, shortened: as §2
# [21] = Half life in rat at 1 mg/kg, iv or 3/10 mg/kg, po; format: ADME, organism-based; settings: in vivo; procedure, shortened: as §1
# [22] = Clearance in rat hepatocytes assessed as per million cells; format: ADME, cell-based, Hepatocyte; settings: read-out: CLH
# [23] = target: T3, Catechol O-methyltransferase; assay: Inhibition of c-terminal hexa-His tagged rat S-COMT expressed in HEK293-6E cell membrane homogenate using 7,8-dihydroxy-4-methylcoumarin as substrate after 1 hr in presence of SAM by MTase glo methyltransferase assay; procedure, shortened: as §7
# [24] = target: ATP-binding cassette sub-family C member 2 (Homo sapiens, UniProt Q92887); assay: Inhibition of MRP2 (unknown origin)
# [25] = Inhibition of P-glycoprotein (unknown origin); settings: human
# [26] = Apparent permeability of the compound in MDCK cells; format: ADME, cell-based, Canis lupus familiaris; settings: dog
# [27] = Fraction unbound in rat brain by equilibrium dialysis; format: ADME, tissue-based
# Procedure, shortened: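 Percent free drug in rat brain tissue, measured by equilibrium dialysis.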
# [28] = Fraction unbound in mouse plasma by equilibrium dialysis; format: ADME, cell-free; procedure, shortened: as §4
# [29] = Unbound plasma concentration in Sprague-Dawley rat 15 mg/kg, ip after 4 hrs by ES-UPLC analysis; format: ADME, organism-based; settings: in vivo
# [30] = Unbound drug level in brain of Sprague-Dawley rat at 15 mg/kg, ip after 4 hrs by ES-UPLC analysis; format: ADME, organism-based; settings: in vivo, BLD = below limit of detection
# [31] = Drug level in CSF of Sprague-Dawley rat at 15 mg/kg, ip after 4 hrs by ES-UPLC analysis; format: ADME, organism-based, Cerebrospinal fluid; settings: in vivo, BLD = below limit of detection
# [32] = target: T1, Catechol O-methyltransferase; assay: Inhibition of c-terminal hexa-His tagged human MB-COMT (unknown origin)
# ATP-binding cassette sub-family C member 2, sequence (Q92887 whole entry): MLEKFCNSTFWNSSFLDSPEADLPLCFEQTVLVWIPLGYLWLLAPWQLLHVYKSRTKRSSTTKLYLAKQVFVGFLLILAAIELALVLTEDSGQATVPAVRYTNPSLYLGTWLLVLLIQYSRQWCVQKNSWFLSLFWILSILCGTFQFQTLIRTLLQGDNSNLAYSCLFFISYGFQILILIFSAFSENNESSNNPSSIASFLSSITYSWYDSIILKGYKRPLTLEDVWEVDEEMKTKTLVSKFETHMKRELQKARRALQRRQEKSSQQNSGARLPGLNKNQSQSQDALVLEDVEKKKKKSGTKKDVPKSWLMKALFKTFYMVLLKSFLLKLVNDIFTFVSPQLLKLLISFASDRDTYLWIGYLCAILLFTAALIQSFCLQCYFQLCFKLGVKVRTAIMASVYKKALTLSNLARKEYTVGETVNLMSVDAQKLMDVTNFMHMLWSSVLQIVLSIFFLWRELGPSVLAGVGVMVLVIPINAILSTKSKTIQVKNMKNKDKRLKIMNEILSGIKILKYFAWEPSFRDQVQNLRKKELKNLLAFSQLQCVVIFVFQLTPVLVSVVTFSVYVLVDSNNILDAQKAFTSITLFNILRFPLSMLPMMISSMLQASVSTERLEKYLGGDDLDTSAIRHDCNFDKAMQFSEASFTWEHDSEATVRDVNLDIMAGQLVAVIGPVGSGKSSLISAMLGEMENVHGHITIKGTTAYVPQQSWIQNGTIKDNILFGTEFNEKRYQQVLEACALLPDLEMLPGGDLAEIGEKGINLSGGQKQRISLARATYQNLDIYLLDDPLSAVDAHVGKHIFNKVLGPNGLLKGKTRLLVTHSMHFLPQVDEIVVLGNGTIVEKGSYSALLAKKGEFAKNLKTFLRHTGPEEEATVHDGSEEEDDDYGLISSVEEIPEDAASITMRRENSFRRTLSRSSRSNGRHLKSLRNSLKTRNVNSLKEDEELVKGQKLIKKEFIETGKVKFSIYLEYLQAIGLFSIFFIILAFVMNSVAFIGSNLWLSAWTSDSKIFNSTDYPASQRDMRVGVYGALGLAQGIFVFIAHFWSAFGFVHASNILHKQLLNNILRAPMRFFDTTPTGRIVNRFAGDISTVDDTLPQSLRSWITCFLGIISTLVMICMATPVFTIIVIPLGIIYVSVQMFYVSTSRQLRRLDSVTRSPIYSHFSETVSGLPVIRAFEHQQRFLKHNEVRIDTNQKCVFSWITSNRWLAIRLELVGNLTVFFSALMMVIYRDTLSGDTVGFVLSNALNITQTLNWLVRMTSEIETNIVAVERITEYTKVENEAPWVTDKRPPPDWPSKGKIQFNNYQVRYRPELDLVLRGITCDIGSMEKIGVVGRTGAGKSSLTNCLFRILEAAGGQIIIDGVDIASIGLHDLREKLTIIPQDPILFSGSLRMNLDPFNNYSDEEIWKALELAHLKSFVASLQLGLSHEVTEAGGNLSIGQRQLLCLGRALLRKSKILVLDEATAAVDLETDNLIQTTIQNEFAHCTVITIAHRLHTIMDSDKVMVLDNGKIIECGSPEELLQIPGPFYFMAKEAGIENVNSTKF
efflux ratio [1],Vdss (Rattus norvegicus [2]),fraction unbound at 2 µM [3],Drug uptake(free) [4],IC50 [5],Fu [6],Ratio [7],F (Rattus norvegicus [8]),concentration at 1 h [9],concentration at 4 h [11],concentration at 1 h [14],Ratio [15],Cp(f) [16],IC50 [17],IC50 [18],half-life [21],hepatocyte CLint [22],IC50 [23],SMILES,CSF DOPAC level (% of vehicle) (Rattus norvegicus [10]),Activity (Rattus norvegicus [13]),other results
1.2,2.2 L/kg,0.49,35 nM,3.98 nM,0.6,6.8,73%,110 ng/g,157 nM,1820 ng/mL,4.4,23 nM,< 1 nM,1580 nM,2.8 h,21 µL/min/1e6 cells,3980 nM,O=S(=O)(c1cc(F)c(O)c2ncccc12)N1CCCC1,140%,72%,inhibition (INH) [12]: Not Active; Activity [19]: Not Active; Kp uu at 4 h [20]: 3.3; inhibition (INH) [24]: Not Active; inhibition (INH) [25]: Not Active
0.7,3.5 L/kg,0.47,7.7 nM,3.98 nM,–,2.6,100%,527 ng/g,127 nM,5720 ng/mL,16,48 nM,< 1 nM,1580 nM,4.5 h,15 µL/min/1e6 cells,> 10000 nM,O=S(=O)(c1ccc(F)cc1)c1cc(F)c(O)c2ncccc12,173%,86%,Kp uu at 4 h [20]: 1.2; Papp [26]: > 10 ×10⁻⁶ cm/s
–,–,–,–,2 nM,–,–,–,109 ng/g,–,235 ng/mL,–,–,–,2000 nM,–,228 µL/min/1e6 cells,–,O=S(=O)(c1ccc(O)c2ncccc12)N1CCCC1Cc1ccccc1 (stereo unspecified),–,–,fraction unbound [27]: 0.5; Fu [28]: 0.5
–,–,–,–,–,–,–,–,–,–,–,–,–,–,–,–,–,–,Cc1ccc(C(=O)c2cc(O)c(O)c([N+](=O)[O-])c2)cc1 [TOLCAPONE],–,–,Cp(f) [29]: 35 nM; Drug uptake(free) [30]: Bld; Drug uptake [31]: Bld
–,0.3 L/kg,–,5.6 nM,20 nM,0.5,11,37%,2790 ng/g,358 nM,14700 ng/mL,64,32 nM,< 1 nM,7940 nM,11 h,18 µL/min/1e6 cells,> 10000 nM,O=S(=O)(c1cc(Cl)c(O)c2ncccc12)C1CCCC1,213%,97%,–

SMILES,efflux ratio [1],Vdss (Rattus norvegicus [2]),fraction unbound at 2 µM [3],Drug uptake(free) [4],IC50 [5],Fu [6],Ratio [7],F (Rattus norvegicus [8]),concentration at 1 h [9],concentration at 4 h [11],concentration at 1 h [14],Ratio [15],Cp(f) [16],IC50 [17],IC50 [18],half-life [21],hepatocyte CLint [22],IC50 [23],CSF DOPAC level (% of vehicle) (Rattus norvegicus [10]),Activity (Rattus norvegicus [13]),other results
Oc1cccc2cccnc12 [OXYQUINOLINE],–,–,–,–,1580 nM,–,–,–,–,–,–,–,–,–,–,–,–,–,–,–,IC50 [32]: 3160 nM
